Calls of active or inactive are those of the source. No cut-off for these calls is given here.
Tests used:
Cytochrome P450 2C9 [1] = molecular target: T1, Cytochrome P450 2C9 (Homo sapiens, UniProt P11712); assay: Drug metabolism assessed as intrinsic clearance for human recombinant CYP2C9-mediated compound formation per nmol protein treated with AM2201 at 10 uM after 90 mins; assay type: ADME; conditions: recombinant enzyme, 1.5 h
Liver microsome [2] = assay: Drug metabolism in human liver microsomes assessed as intrinsic clearance per mg protein treated with AM2201; assay type: ADME
[3] = molecular target: Cannabinoid receptor 1 (Mus musculus) (UniProt P47746); assay: Activation of CB1 receptor in B6SJL mouse brain membrane assessed as [35S]-GTPgammaS binding at 10 uM after 30 mins by liquid scintillation spectrophotometric analysis; assay type: functional, cell membranes
Chain of Cannabinoid receptor 1 (Mus musculus) (P47746 whole entry): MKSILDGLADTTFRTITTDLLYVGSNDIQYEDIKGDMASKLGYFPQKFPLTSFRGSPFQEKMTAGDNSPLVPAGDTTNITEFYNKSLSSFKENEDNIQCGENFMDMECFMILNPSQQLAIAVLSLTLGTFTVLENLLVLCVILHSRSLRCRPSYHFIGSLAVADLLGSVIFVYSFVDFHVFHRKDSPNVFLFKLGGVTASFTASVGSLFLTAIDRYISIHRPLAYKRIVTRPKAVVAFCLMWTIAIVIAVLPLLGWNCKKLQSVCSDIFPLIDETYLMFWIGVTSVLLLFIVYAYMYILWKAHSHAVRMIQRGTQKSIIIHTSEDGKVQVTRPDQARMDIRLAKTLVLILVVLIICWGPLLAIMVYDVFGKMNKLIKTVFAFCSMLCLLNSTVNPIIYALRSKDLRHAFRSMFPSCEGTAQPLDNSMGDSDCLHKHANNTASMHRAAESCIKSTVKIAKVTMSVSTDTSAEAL
In short: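 Mouse brain membrane homogenate (25 μg; whole B6SJL brains, pooled, Dounce-homogenised, spun 40,000g three times). Incubated with […], 0.1 nM [35S]GTPγS in 20 mM HEPES, 10 mM MgCl2, 100 mM NaCl, 20 U/l adenosine deaminase, 0.05% BSA, 30 min at 30°C, triplicate. Nonspecific binding with 10 μM unlabelled GTPγS. Stopped by GF/B filtration; filters counted by scintillation.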

Cytochrome P450 1A2 [4] = molecular target: T2, Cytochrome P450 1A2 (Homo sapiens, UniProt P05177); assay: Drug metabolism assessed as intrinsic clearance for human recombinant CYP1A2-mediated compound formation per nmol protein treated with AM2201 at 10 uM after 90 mins; assay type: ADME; conditions: recombinant enzyme, 1.5 h
T2 sequence (P05177 whole entry): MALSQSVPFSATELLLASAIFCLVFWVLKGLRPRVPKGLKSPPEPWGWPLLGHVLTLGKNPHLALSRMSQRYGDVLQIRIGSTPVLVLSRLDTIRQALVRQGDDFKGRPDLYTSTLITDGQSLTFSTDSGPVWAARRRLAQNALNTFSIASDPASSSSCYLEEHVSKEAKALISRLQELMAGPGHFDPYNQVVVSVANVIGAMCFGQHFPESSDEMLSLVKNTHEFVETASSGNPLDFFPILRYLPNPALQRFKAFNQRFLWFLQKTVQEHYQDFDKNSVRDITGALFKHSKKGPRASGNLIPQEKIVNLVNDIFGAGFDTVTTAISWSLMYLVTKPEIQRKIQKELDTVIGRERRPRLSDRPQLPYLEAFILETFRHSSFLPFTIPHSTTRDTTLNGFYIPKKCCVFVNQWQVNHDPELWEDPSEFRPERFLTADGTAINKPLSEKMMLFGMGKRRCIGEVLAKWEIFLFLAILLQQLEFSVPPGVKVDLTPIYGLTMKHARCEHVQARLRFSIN

Cytochrome P450 2C19 [5] = molecular target: T3, Cytochrome P450 2C19 (Homo sapiens, UniProt P33261); assay: Drug metabolism assessed as intrinsic clearance for human recombinant CYP2C19-mediated compound formation per nmol protein treated with AM2201 at 10 uM after 90 mins; assay type: ADME; conditions: recombinant enzyme, 1.5 h
T3 sequence (P33261 whole entry): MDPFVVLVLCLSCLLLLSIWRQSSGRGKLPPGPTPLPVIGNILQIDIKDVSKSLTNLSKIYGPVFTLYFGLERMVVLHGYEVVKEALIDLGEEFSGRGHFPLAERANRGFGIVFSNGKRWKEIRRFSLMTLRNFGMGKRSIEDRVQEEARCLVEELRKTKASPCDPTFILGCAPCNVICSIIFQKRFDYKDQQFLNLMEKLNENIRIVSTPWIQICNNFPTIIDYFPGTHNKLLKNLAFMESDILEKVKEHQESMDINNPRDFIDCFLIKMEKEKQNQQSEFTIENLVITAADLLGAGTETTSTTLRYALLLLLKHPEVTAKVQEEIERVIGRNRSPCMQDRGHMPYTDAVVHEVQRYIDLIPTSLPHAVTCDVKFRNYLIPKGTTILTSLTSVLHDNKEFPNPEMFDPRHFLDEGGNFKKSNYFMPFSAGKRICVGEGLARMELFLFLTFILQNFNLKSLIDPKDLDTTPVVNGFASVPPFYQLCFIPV

Cytochrome P450 2D6 [6] = molecular target: T4, Cytochrome P450 2D6 (Homo sapiens, UniProt P10635); assay: Drug metabolism assessed as intrinsic clearance for human recombinant CYP2D6-mediated compound formation per nmol protein treated with AM2201 at 10 uM after 90 mins; assay type: ADME; conditions: recombinant enzyme, 1.5 h
T4 sequence (P10635 whole entry): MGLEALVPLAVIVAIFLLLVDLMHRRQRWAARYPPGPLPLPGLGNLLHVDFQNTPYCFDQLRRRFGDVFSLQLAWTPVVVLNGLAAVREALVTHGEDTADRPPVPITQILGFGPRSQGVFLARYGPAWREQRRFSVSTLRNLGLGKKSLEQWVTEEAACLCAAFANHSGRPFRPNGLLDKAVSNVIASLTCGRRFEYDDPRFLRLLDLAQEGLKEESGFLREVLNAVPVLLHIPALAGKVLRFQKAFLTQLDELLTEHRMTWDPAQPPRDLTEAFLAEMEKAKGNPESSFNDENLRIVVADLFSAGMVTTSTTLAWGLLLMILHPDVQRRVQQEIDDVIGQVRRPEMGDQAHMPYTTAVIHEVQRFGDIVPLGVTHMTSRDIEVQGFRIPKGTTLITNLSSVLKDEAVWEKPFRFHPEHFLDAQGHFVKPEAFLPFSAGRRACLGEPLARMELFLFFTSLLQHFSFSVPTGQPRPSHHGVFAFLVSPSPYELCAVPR

Cytochrome b5 = Cytochrome b5 (Homo sapiens, UniProt P00167); assay: Drug metabolism assessed as cytochrome b5 (unknown origin)-mediated compound formation treated with JWH-018 at 10 uM after 90 mins by LC-MS/MS analysis in presence of oxidoreductase; assay type: ADME; conditions: 1.5 h
Chain of Cytochrome b5 (P00167 whole entry): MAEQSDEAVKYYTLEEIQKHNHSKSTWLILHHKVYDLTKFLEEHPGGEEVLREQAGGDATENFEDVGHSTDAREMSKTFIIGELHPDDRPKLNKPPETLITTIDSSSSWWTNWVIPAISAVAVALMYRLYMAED

Liver microsome [7] = assay: Drug metabolism in human liver microsomes assessed as intrinsic clearance per mg protein treated with JWH-018; assay type: ADME
Liver microsome [8] = assay: Drug level in human liver microsomes treated with JWH-018 at 10 uM after 20 mins by LC-MS/MS analysis; assay type: ADME
In short: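 Pooled human liver microsomes (75 μg) incubated with 10 μM substrate in 0.1 M KPO4 pH 7.4 with NADPH-regenerating system at 37°C. Reaction stopped with ethanol, centrifuged. Analytes quantified by positive-ESI LC-MS/MS against standards matrix-matched in reaction mixture, with confirmation by SRM-triggered enhanced product ion spectra library matching.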

Cytochrome P450 2C19 [9] = molecular target: T3, Cytochrome P450 2C19; assay: Drug metabolism assessed as intrinsic clearance for human recombinant CYP2C19-mediated compound formation per nmol protein treated with JWH-018 at 10 uM after 90 mins; assay type: ADME; conditions: recombinant enzyme, 1.5 h
[10] = Drug level in human urine treated with JWH-018 by LC-MS/MS analysis; assay type: ADME, tissue-based
In short: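 Urine from suspected users (40 μl) incubated with or without β-glucuronidase (1.6 U/μl final) in 0.1 M sodium acetate pH 5.0, 60 min at 37°C with shaking. Analysed by positive-ESI LC-MS/MS against standards matrix-matched in blank pooled human urine, with confirmation by enhanced product ion spectra.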

[11] = molecular target: Cannabinoid receptor 1 (Mus musculus) (UniProt P47746); assay: Activation of CB1 receptor in B6SJL mouse brain membrane assessed as [35S]-GTPgammaS binding at 10 uM after 30 mins by liquid scintillation spectrophotometric analysis in presence of O-2050; assay type: functional, cell membranes
Cytochrome P450 1A2 [12] = molecular target: T2, Cytochrome P450 1A2; assay: Drug metabolism assessed as intrinsic clearance for human recombinant CYP1A2-mediated compound formation per nmol protein treated with JWH-018 at 10 uM after 90 mins; assay type: ADME; conditions: recombinant enzyme, 1.5 h
Cytochrome P450 2D6 [13] = molecular target: T4, Cytochrome P450 2D6; assay: Drug metabolism assessed as intrinsic clearance for human recombinant CYP2D6-mediated compound formation per nmol protein treated with JWH-018 at 10 uM after 90 mins; assay type: ADME; conditions: recombinant enzyme, 1.5 h
Cannabinoid receptor 1 = Cannabinoid receptor 1 (Mus musculus, UniProt P47746); assay: Displacement of [3H]CP-55,940 from CB1 receptor in B6SJL mouse brain membrane after 90 mins by liquid scintillation spectrophotometric analysis; assay type: cell membranes
Chain of Cannabinoid receptor 1 (P47746 whole entry): as the sequence (P47746 whole entry) above
In short: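 B6SJL mouse brain membranes (50 μg) with 0.2 nM [3H]CP-55,940 and competitor at 0.1 nM–10 μM. Buffer 5 mM MgCl2, 50 mM Tris, 0.05% BSA; 90 min at room temperature, triplicate. Nonspecific binding set with 10 μM WIN-55,212-2. Filtered on GF/B, washed with Tris/BSA, counted by scintillation. Specific binding given as % of vehicle.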

Cytochrome P450 2C9 [14] = molecular target: T1, Cytochrome P450 2C9; assay: Drug metabolism assessed as intrinsic clearance for human recombinant CYP2C9-mediated compound formation per nmol protein treated with JWH-018 at 10 uM after 90 mins; assay type: ADME; conditions: recombinant enzyme, 1.5 h

T1 sequence (P11712 whole entry): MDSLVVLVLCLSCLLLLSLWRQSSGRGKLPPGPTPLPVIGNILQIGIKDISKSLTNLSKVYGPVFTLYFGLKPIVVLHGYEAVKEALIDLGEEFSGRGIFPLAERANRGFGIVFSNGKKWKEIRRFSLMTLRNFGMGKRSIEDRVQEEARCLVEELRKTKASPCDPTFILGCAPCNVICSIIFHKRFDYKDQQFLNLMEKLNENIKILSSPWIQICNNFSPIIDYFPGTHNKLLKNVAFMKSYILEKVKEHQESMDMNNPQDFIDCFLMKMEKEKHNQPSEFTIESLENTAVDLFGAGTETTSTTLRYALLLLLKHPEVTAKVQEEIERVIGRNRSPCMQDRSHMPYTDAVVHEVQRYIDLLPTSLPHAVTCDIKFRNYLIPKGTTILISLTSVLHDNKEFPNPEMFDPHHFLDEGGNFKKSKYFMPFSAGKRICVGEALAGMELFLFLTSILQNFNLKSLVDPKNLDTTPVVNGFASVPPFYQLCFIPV

SMILES | CLH (Liver microsome [2]) [µL/min/g] | Activity [3] | CLH (Liver microsome [7]) [µL/min/mg] | Drug metabolism (Liver microsome [8]) | other results
O=C(c1cccc2ccccc12)c1cn(CCCC(O)CF)c2ccccc12 (stereo not given) | 0.124 | Active |  |  | CL (Cytochrome P450 2C9 [1]): 63 µL/min; CL (Cytochrome P450 1A2 [4]): 19 µL/min; CL (Cytochrome P450 2C19 [5]): 32 µL/min; CL (Cytochrome P450 2D6 [6]): 3.7 µL/min
CCCCCn1cc(C(=O)c2cccc3ccccc23)c2ccc(O)cc21 | 0 |  | 1 | metabolite_detected | Drug metabolism (Cytochrome b5): metabolite_detected
CCCCCn1cc(C(=O)c2cccc3ccccc23)c2cc(O)ccc21 | 0 |  | 0.52 | metabolite_detected | 
CC(O)CCCn1cc(C(=O)c2cccc3ccccc23)c2ccccc21 (stereo not given) |  | Active | 0.574 |  | CL (Cytochrome P450 2C19 [9]): 48.7 µL/min; Drug metabolism [10]: metabolite_detected; Activity [11]: inactive; CL (Cytochrome P450 1A2 [12]): 306 µL/min; CL (Cytochrome P450 2D6 [13]): 13.4 µL/min; Ki (Cannabinoid receptor 1): 15.4 nM; CL (Cytochrome P450 2C9 [14]): 375 µL/min
CCCCCn1cc(C(=O)c2cccc3ccccc23)c2cccc(O)c21 | 0 |  | 0 | metabolite_detected | 
